The subject of assay [1] is Mus musculus. As to the kind of experiment: Neuroprotective activity against 6-OHDA-induced Kunming mouse peripheral sympathetic nerve injury measured as norepinephrine content in submandibular gland at 2 mg/kg, sc. The class given is functional. Particulars: route subcutaneous. In a few lines: (§1)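 Adult female Kunming mice, 22 g, lesioned with 6-OHDA 8 mg/kg i.p.; compound given s.c. 4 h before lesion and daily for 4 further days; vehicle controls. Killed 2 weeks after last dose; both submandibular glands weighed and homogenized with 3,4-dihydroxybenzylamine internal standard, centrifuged 30 min; norepinephrine in supernatant by HPLC-ECD, µg/g wet weight; mean ± SEM.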

Assay [2] deals with T1, Peptidyl-prolyl cis-trans isomerase FKBP4 (Homo sapiens) (UniProt Q02790).
T1 sequence (whole entry): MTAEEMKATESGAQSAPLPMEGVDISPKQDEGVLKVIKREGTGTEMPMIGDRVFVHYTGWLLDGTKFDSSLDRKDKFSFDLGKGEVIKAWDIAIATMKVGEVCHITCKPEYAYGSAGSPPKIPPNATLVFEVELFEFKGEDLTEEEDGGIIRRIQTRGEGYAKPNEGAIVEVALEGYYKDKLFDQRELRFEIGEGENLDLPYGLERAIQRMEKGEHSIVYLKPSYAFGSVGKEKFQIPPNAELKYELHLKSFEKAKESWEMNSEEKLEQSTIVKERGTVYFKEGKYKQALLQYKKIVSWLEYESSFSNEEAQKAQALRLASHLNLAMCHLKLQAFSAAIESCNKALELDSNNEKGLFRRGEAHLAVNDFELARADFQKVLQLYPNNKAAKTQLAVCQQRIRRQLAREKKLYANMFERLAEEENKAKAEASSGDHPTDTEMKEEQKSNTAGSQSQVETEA
As to the kind of experiment: Increase in neurite outgrowth in chick embryo dorsal root ganglion at 100 pM in presence of NGF. The class given is functional, tissue-based. Particulars: Gallus gallus, target entry is the homologue from another species. In a few lines: (§2)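 DRGs from 8-day chick embryos, on rat tail collagen-coated flasks, 5-6 per flask; after 1 h attachment at 37 °C, 5% CO2, treated with compound plus 0.15 ng/mL NGF in DMEM for 48 h. DMSO stock 1 mM, final DMSO below 10^-7 M. Phase-contrast scoring of neurite number and length, averaged over 15-18 ganglia; NGF-only controls; one-way ANOVA with Student-Newman-Keuls.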

For assay [3], the target named is T1, Peptidyl-prolyl cis-trans isomerase FKBP4 (Homo sapiens). Description: Increase in neurite outgrowth in chick embryo dorsal root ganglion at 1 pM in presence of NGF. In kind it is functional, tissue-based. Particulars: Gallus gallus, target entry is the homologue from another species. An outline of the steps:
as §2

Assay [4] shares this target. Description: Decrease in neurite outgrowth in chick embryo dorsal root ganglion at 1 nM in presence of NGF. The class given is functional, tissue-based. Particulars: Gallus gallus, target entry is the homologue from another species. In a few lines: as §2
Assay [5] has the same target. As to the kind of experiment: Increase in neurite outgrowth in chick embryo dorsal root ganglion in presence of NGF. In kind it is functional, tissue-based. As to conditions: Gallus gallus, target entry is the homologue from another species. In a few lines: as §2
The target is the same in assay [6]. As to the kind of experiment: Increase in neurite outgrowth in chick embryo dorsal root ganglion in absence of NGF. As to conditions: Gallus gallus, target entry is the homologue from another species. The class given is functional, tissue-based.
Assay [7] deals with Mus musculus. Description: Neuroprotective activity against 6-OHDA-induced Kunming mouse peripheral sympathetic nerve injury measured as norepinephrine content in submandibular gland at 10 mg/kg, sc. Particulars: route subcutaneous. In kind it is functional. An outline of the steps: as §1

Calls of active or inactive are those of the source. The calls are words filed in the database; no cut-off is given here.

`C=CC[C@@H]1/C=C(\C)C[C@H](C)C[C@H](OC)[C@H]2O[C@@](O)(C(=O)C(=O)N3CCCC[C@H]3C(=O)O[C@H](/C(C)=C/[C@@H]3CC[C@@H](O)[C@H](OC)C3)[C@H](C)[C@@H](O)CC1=O)[C@H](C)C[C@@H]2OC` [TACROLIMUS ANHYDROUS] registered an Activity with Mus musculus [1] of 2.33 µg/g.
Take `C=CCCCCCCCCOC(=O)[C@@H]1CSC(C)(C)N1C(=O)C(=O)C(C)(C)C`: the outcome in assay [2] and in assay [3] was Active.
Take `CCC(C)(C)C(=O)C(=O)N1[C@H](C(=O)OC/C=C/c2ccccc2)CSC1(C)C`: the result in assay [2] and in assay [3] was Active.
Take `CCCCCCC(=O)C(=O)N1[C@H](C(=O)OCCCc2ccccc2)CSC1(C)C`: the result in assay [2] and in assay [3] was Active.
`CC(C)(C)C(=O)C(=O)N1[C@H](C(=O)OCCCc2ccccc2)CSC1(C)C`: the outcome in assay [2] and in assay [3] was Active.
`CCCCCCC(=O)C(=O)N1[C@H](C(=O)OCCc2ccccc2Cl)CSC1(C)C`: the result in assay [2] and in assay [3] was Active.
With `CC(C)(C)C(=O)C(=O)N1[C@H](C(=O)OCCCc2cccnc2)CSC1(C)C`, the result in assay [4], in assay [2] and in assay [3] was Active. In addition, the Activity entry was “Dose-dependent effect” in assay [5] and 2.31 µg/g in the assay on Mus musculus [7]. In addition, the result in assay [6] was inactive.
